The values below come from article PMC6824728 (International journal of pharmaceutics, 2019).

One data set relates to M-Wnt cells. As to the kind of experiment: In vitro cytotoxicity, MTT assay. The settings on record: 24 h of incubation. The format is cell-based, murine. The procedure, abridged: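 M-Wnt cells were grown in RPMI 1640 plus 1% Glutamax and seeded at 1,000 cells/well. After overnight attachment at 37°C, 5% CO2, they were treated for 24 h with graded concentrations of free compound (DMSO stock diluted in medium) or SLN formulation (dispersed in medium). Drug-free SLN, DMSO and medium controls were included. Survival was read by MTT.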

For another data set, the system named is B16-F10 tumor. As to the kind of experiment: Antitumor activity in mice with pre-established B16-F10 tumors. The format is in vivo. The note with it: B16-F10 s.c. tumors, i.v. 50 mg/kg DHA-dFdC on days 7, 10, 13, 16.
In a further data set the test system is B16-F10 tumors. Nature of the data set: Histology. The class given is in vivo, C57BL/6 mice. The settings on record: tumors collected day 17; i.v. 50 mg/kg DHA-dFdC x 4. In a few lines:
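Female C57BL/6 mice (18–20 g, 6–8 weeks) received 5 × 10^5 B16-F10 cells s.c. in the right flank on day 0. They were randomized on day 7 and dosed i.v. every 3 days ×4 at 50 mg/kg. Free compound was given in Tween 80/ethanol/5% mannitol vehicle; SLNs were dispersed in 5% mannitol. Tumors were harvested day 17, formalin-fixed, embedded and H&E stained.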

The conditions of data set [1]: ref Naguib et al., 2016; cited from earlier work.
For data set [2] the following is noted: Tween 80-ethanol-water solution, room temperature; ref Naguib et al., 2016; cited from earlier work.
In the next data set the test system is B16-F10 cells. As to the kind of experiment: In vitro cytotoxicity, MTT assay. The class given is cell-based, murine. The note with it: 48 h of incubation. In a few lines: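 B16-F10 cells were grown in DMEM and seeded at 4,000 cells/well. After overnight attachment at 37°C, 5% CO2, they were exposed for 48 h to graded concentrations of free compound (DMSO stock diluted in medium) or SLN formulation (dispersed in medium). Drug-free SLNs, DMSO and medium served as controls. Survival was read by MTT.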

For data set [3] the following is noted: 20°C; ref Kim and Hsieh, 2001; Wu and Hopkins, 1999; cited from earlier work.

`CC/C=C\C/C=C\C/C=C\C/C=C\C/C=C\C/C=C\CCC(=O)Nc1ccn([C@@H]2O[C@H](CO)[C@@H](O)C2(F)F)c(=O)n1` [DHA-dFdC, 4-(N)-docosahexaenoyl 2′, 2′-difluorodeoxycytidine]: the figures for the IC50 in the data set with M-Wnt cells and in the data set with B16-F10 cells were 2.15 µM and 1.81 µM, respectively. Besides, the Tumor growth delay with B16-F10 tumor came out at 4 days. In addition, the “Tumor histology (H&E)” value in the data set with B16-F10 tumors is “vascular collapse and necrotic areas”. The “Intrinsic solubility in water” value in data set [1] is ~ 25 μg/mL. The “Half-life of DHA-dFdC in solution” value in data set [2] is listed as ~ 14 h.
As for Tween 20, the Critical micelle concentration in data set [3] is recorded as ~ 1 % (w/v).
